The text below walks through data of ChEMBL document CHEMBL3822427, “An evaluation of Minor Groove Binders as anti-lung cancer therapeutics” (Bioorg Med Chem Lett, 2016).

Data set [1] is described as follows: (§1) Antiproliferative activity against mouse B16-F10-Luc-G5 cells assessed as cell growth inhibition at 15.36 ug/ml measured after 24 hrs by luciferase gene assay relative to DMSO control. Type of data set: functional. The settings on record: read-out: GI.
Data set [2] is described as follows: Antiproliferative activity against mouse B16-F10-Luc-G5 cells assessed as cell growth inhibition measured after 24 hrs by luciferase gene assay. Type of data set: functional, cell-based. The gist of the method: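 Luciferase-expressing murine melanoma cells exposed to a concentration series, with gemcitabine as positive control. Growth read by bioluminescence. IC50 is the mean of three experiments, each with three replicates per concentration, reported ± SD.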

The nature of data set [3]: Potency index, ratio of gemcitabine IC50 to compound IC50 for mouse B16-F10-Luc-G5 cells. It counts as functional.
Data set [4] concerns Hepatocyte. Nature of the data set: Cellular uptake in rat hepatocytes at 7.5 uM measured after 24 hrs by fluorescence analysis. It counts as ADME, cell-based. Put shortly: (§2)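 Primary hepatocyte monolayers exposed to 7.5µM compound over 24 h, with DMSO control. Uptake checked by fluorescence microscopy using red, green and blue filter settings. Morphology assessed by phase contrast with a x20 wet lens, including images at 60 min.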

The test system of data set [5] is Hepatocyte. Nature of the data set: Cytotoxicity against rat hepatocytes assessed as change in cell morphology at 7.5 uM measured up to 24 hrs by phase contrast microscopic analysis. It counts as cell-based. Put shortly:
as §2

The test system of data set [6] is Hepatocyte. The data set is described as follows: Cytotoxicity against rat hepatocytes assessed as reduction in cell viability at 7.5 uM measured up to 24 hrs. Type of data set: cell-based.
Data set [7] is filed under the species Mus musculus. The description is as §1. It counts as functional.
A short description of data set [8]: Drug internalization in nucleus of mouse B16-F0-luc cells at 250 uM measured after 1 hr by DAPI staining based fluorescence microscopic analysis. It counts as ADME. Put shortly: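 B16-F0-luc mouse melanoma cells exposed to the fluorescent S-MGB probe at two concentrations for 1 hr, with DMSO-only and Hoechst 33342 nuclear-stain controls. Examined live on an inverted fluorescence microscope (x20 objective) under brightfield and UV or DAPI filter sets. Nuclear localisation judged by overlaying fluorescence on brightfield images. Two experiments with separately prepared cells.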

A short description of data set [9]: Drug internalization in nucleus of mouse B16-F0-luc cells at 3 and 30 ug/ml measured after 1 hr by DAPI staining based fluorescence microscopic analysis. Type of data set: ADME.

Calls of active or inactive are those of the source. The rule behind the calls is not given here.

Consider `CC(C)c1sc(N)nc1C(=O)Nc1cc(C(=O)NCCN2CCOCC2)n(C)c1`, for which the inhibition of growth at 15.36 µg/mL in [1] was determined as 2.2%. `CCC(C)n1cc(NC(=O)c2cc(NC(=O)c3ccc(/C=C/c4ccc(OC)cc4)nc3)cn2C)cc1C(=O)NCCN1CCOCC1` (stereo not drawn): the inhibition of growth at 15.36 µg/mL in data set [1] was determined as 84%. With `COc1ccc(/C=C/c2ccc(C(=O)Nc3cc(C(=O)N4CCN(C)CC4)n(C)c3)cn2)cc1`, in data set [1], the inhibition of growth at 15.36 µg/mL was determined as 59%.

Usually IC50 stands for the concentration that gives 50% inhibition. For `Cn1cc(NC(=O)c2cc(NC(=O)c3ccc(/C=C/c4ccc(C(F)(F)F)cc4)cc3)cn2C)cc1C(=O)NCCN1CCOCC1`, the IC50 in data set [2] was 160 nM. In [1], the inhibition of growth at 15.36 µg/mL came to 77%. For the same compound, the “Ratio IC50” value in data set [3] stood at 70. In addition, the Drug uptake entry in data set [4] is reported as “Not Active”. Also, the Activity entry in data set [5] and in data set [6] was “Non-toxic” in each case.

Regarding `CC(C)n1cc(NC(=O)c2cc(NC(=O)c3cnc(Cl)c(Cl)c3)cn2C)cc1C(=O)Nc1cc(C(=O)NCCCN(C)C)n(C)c1`, in data set [1], the inhibition of growth at 15.36 µg/mL turned out to be 16.1%.

For `COc1cccc(/C=C/c2ccc(C(=O)Nc3cc(C(=O)Nc4cc(C(=O)NCCC(=N)N)n(C)c4)n(C)c3)cc2)c1`, the inhibition of growth at 15.36 µg/mL in data set [1] was 67%. Regarding `COc1ccc(/C=C/c2ccc(C(=O)Nc3cc(C(=O)Nc4cc(C(=O)NCCN5CCOCC5)n(C(C)C)c4)n(C)c3)cn2)cc1`, the 50% inhibitory concentration (IC50) in data set [2] is 810 nM. Also, in data set [1], the inhibition of growth at 15.36 µg/mL came out at 83%.

With `CCC(C)n1cc(NC(=O)c2ccc(/C=C/c3ccc(OC)cc3)nc2)cc1C(=O)Nc1cc(C(=O)NCCN2CCOCC2)n(C)c1` (stereo not drawn), the inhibition of growth at 15.36 µg/mL in data set [1] turned out to be 84%. Same read-out and setting: the figure for `Cn1cc(NC(=O)c2cc(NC(=O)c3ccc(/C=C/c4cccc(F)c4)cc3)cn2C)cc1C(=O)NCCN1CCOCC1` is 46%. `Cn1cc(NC(=O)c2cc(NC(=O)c3ccc(/C=C/c4cccc(C(F)(F)F)c4)nc3)cn2C)cc1C(=O)NCCN1CCOCC1`: the “growth inhibition (GI)” value in [7] was “inactive”. Take `Cc1sc(NC(=O)c2ccc3c(c2)C(=O)c2ccccc2C3=O)cc1C(=O)Nc1cc(C(=O)Nc2cc(C(=O)NCCCN(C)C)n(C)c2)n(CCC(C)C)c1`: the inhibition of growth at 15.36 µg/mL in data set [1] was 40%. Regarding `CC(=N)Nc1cc(C(=O)Nc2cc(C(=O)Nc3cc(C(=O)NCCCN(C)C)n(C)c3)n(C)c2)n(C)c1`, in [7], the “growth inhibition (GI)” value is “inactive”. As for `COc1cccc(/C=C/c2ccc(C(=O)Nc3cc(C(=O)NCCN4CCOCC4)n(C)c3)cc2)c1`, the IC50 in data set [2] is 810 nM. For the same compound, in [1], the inhibition of growth at 15.36 µg/mL is 55%. Take `COc1cccc(C(=O)Nc2nc(C(=O)Nc3cc(C(=O)Nc4cc(C(=O)NCCCN(C)C)n(C)c4)n(C)c3)c(C(C)C)s2)c1`: the “growth inhibition (GI)” value in [7] is “inactive”.

Consider `Cn1cc(NC(=O)c2ccc(/C=C/c3cnc4ccccc4c3)cc2)cc1C(=O)NCCN1CCOCC1`, for which the inhibition of growth at 15.36 µg/mL in data set [1] stood at 72%. As for `COc1cccc(C(=N)Nc2ccc(C(=O)Nc3cc(C(=O)Nc4cc(C(=O)NCCN5CCOCC5)n(C)c4)n(C)c3)cc2)c1`, in [1], the inhibition of growth at 15.36 µg/mL came out at 77%.

On to `CCOc1ccc(-c2nc3cc(-c4nc5cc(N6CCN(C)CC6)ccc5[nH]4)ccc3[nH]2)cc1.Cl.Cl.Cl`, for which, in [8], the Drug uptake result is “Active”. With `COc1cccc(C(=N)Nc2cc(C(=O)Nc3cc(C(=O)Nc4nc(C(=O)NCCCN(C)C)c(CCC(C)C)s4)n(C)c3)n(C)c2)c1`, in data set [1], the inhibition of growth at 15.36 µg/mL turned out to be 34%. Turning to `CC(C)n1cc(NC(=O)c2cc(NC(=O)c3ccc(/C=C/c4ccc(C(F)(F)F)cc4)cc3)cn2C)cc1C(=O)NCCN1CCOCC1`, the 50% inhibitory concentration (IC50) in data set [2] worked out at 2160 nM. On to `CC(=N)Nc1cc(C(=O)Nc2cc(C(=O)Nc3nc(C(=O)NCCCN(C)C)c(CCC(C)C)s3)n(C)c2)n(C)c1`, for which the “growth inhibition (GI)” value in [7] was “inactive”. Take `CC(C)c1nc(N)sc1C(=O)Nc1cc(C(=O)Nc2cc(C(=O)NCCN3CCOCC3)n(C)c2)n(C)c1`: the inhibition of growth at 15.36 µg/mL in data set [1] came to 57%. Turning to `Cn1cc(NC(=O)c2cc(NC(=O)c3ccc(/C=C/c4ccc(F)cc4)cc3)cn2C)cc1C(=O)NCCN1CCOCC1`, the “growth inhibition (GI)” value in data set [7] is “inactive”. For `COc1cccc(C(=N)Nc2cc(C(=O)Nc3cc(C(=O)Nc4cc(C(=O)NCCCN5CCOCC5)n(C)c4)n(C)c3)n(C)c2)c1`, in [7], the “growth inhibition (GI)” value is “inactive”.

For `CSc1ccc(/C=C/c2ccc3cc(C(=O)Nc4cc(C(=O)Nc5cc(C(=O)NCCN6CCOCC6)n(C)c5)n(C)c4)ccc3n2)cc1`, in [1], the inhibition of growth at 15.36 µg/mL worked out at 19%. Regarding `Cn1cc(NC(=O)c2cc(NC(=O)c3ccc(/C=C/c4ccc5nsnc5c4)cc3)cn2C)cc1C(=O)NCCN1CCOCC1`, the inhibition of growth at 15.36 µg/mL in data set [1] was determined as 37%.

With `COc1cccc(/C=C/c2ccc(C(=O)Nc3cc(C(=O)N4CCN(C)CC4)n(C)c3)cc2)c1`, the inhibition of growth at 15.36 µg/mL in data set [1] is 76%.

`CN(C)c1ccc(/C=C/c2ccc(C(=O)Nc3cc(C(=O)Nc4cc(C(=O)NCCN5CCOCC5)n(C)c4)n(C)c3)cn2)cc1`: the Drug uptake entry in data set [9] is on record as “Dose-dependent effect”.

As to `CC(C)n1cc(NC(=O)c2cc(NC(=O)c3cnc4ccccc4n3)cn2C)cc1C(=O)Nc1cc(C(=O)NCCCN(C)C)n(C)c1`, in [7], the “growth inhibition (GI)” value was “inactive”.

As to `COc1ccc(/C=C/c2ccc(C(=O)Nc3cc(C(=O)Nc4cc(C(=O)NCCN5CCOCC5)n(C)c4)n(C)c3)cn2)cc1`, in data set [1], the inhibition of growth at 15.36 µg/mL came to 44%.

Take `CC(=O)Nc1cc(C(=O)Nc2cc(C(=O)Nc3cc(C(=O)NCCCN(C)C)n(C)c3)n(C)c2)c(C)s1`: the “growth inhibition (GI)” value in data set [7] was “inactive”.

Regarding `COc1ccc(/C=C(/C(=O)Nc2cc(C(=O)Nc3cc(C(=O)NCCCN(C)C)n(C)c3)n(C)c2)c2ccc(OC)cc2)cc1`, in [7], the “growth inhibition (GI)” value is “inactive”. As for `COc1cccc(C(=N)Nc2cc(C(=O)Nc3cc(C(=O)Nc4nc(C(=O)NCCCN(C)C)c(C(C)C)s4)n(C)c3)n(C)c2)c1`, in [1], the inhibition of growth at 15.36 µg/mL stood at 34%. On to `COc1cccc(/C=C/c2ccc(C(=O)Nc3cc(C(=O)Nc4cc(C(=O)NCCN5CCOCC5)n(C(C)C)c4)n(C)c3)cc2)c1`, for which the IC50 in [2] was found to be 1100 nM. Also, the inhibition of growth at 15.36 µg/mL in data set [1] was determined as 88%.

`Cn1cc(NC(=O)c2cc(NC(=O)c3ccc(/C=C/c4ccc5nonc5c4)cc3)cn2C)cc1C(=O)NCCN1CCOCC1`: the inhibition of growth at 15.36 µg/mL in [1] was 30.9%.

In the case of `CC(=O)Nc1cc(C(=O)Nc2cc(C(=O)Nc3cc(C(=O)Nc4cc(C(=O)NCCCN(C)C)n(C)c4)n(CCC(C)C)c3)n(C)c2)n(C)c1`, the “growth inhibition (GI)” value in [7] was “inactive”. In the case of `CC(C)CCc1sc(NC(=O)c2cc(NC(=O)c3ccc(/C=C/c4cc5ccccc5nc4Cl)cc3)cn2C)nc1C(=O)NCCN1CCOCC1`, in data set [7], the “growth inhibition (GI)” value is “inactive”.

On to `Nc1ccn([C@@H]2O[C@H](CO)[C@@H](O)C2(F)F)c(=O)n1` [GEMCITABINE], for which the IC50 in data set [2] was determined as 11000 nM. Turning to `COc1ccc(/C=C/c2ccc(C(=O)Nc3cc(C(=O)Nc4cc(C(=O)NCCN5CCOCC5)n(C)c4)n(C(C)C)c3)cn2)cc1`, the inhibition of growth at 15.36 µg/mL in data set [1] amounted to 85%. On to `Cn1cc(NC(=O)c2cc(NC(=O)c3cc(NC(=O)c4ccc(Cl)cc4Cl)cn3C)cn2C)cc1C(=O)NCCCN1CCOCC1`, for which the “growth inhibition (GI)” value in data set [7] is “inactive”.

On to `COc1cccc(/C=C/c2ccc(C(=O)Nc3cc(C(=O)Nc4cc(C(=O)NCCN5CCOCC5)n(C)c4)n(C)c3)cc2)c1`, for which the “growth inhibition (GI)” value in [7] was “inactive”.
